Experimental data reported in ChEMBL document CHEMBL1123352, “Anticonvulsant activity of 2- and 3-aminobenzanilides” (J Med Chem, 1986).
Calls of active or inactive are those of the source. The calls are words filed in the database; no cut-off is given here.

How the values were obtained:
Mus musculus [1] = test: Anticonvulsant activity against subcutaneous pentylenetetrazole induced convulsions in mice 30 min after ip administration of 600 mg/kg.; type: functional, organism-based; parameters: dose 600 mg/kg
Method in brief: (§1)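 Male Carworth Farms No. 1 mice were dosed ip with compound in 30% PEG 400, at 30–600 mg/kg, and read at 30 min and 4 h. Pentylenetetrazole was given at 85 mg/kg as a 0.5% solution sc in the posterior midline. Protection meant no single episode of clonic spasms lasting at least 5 s over a 30-min observation.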

Mus musculus [2] = test: Compound was tested for toxicity by rotarod assay method in mice 4 hours after ip administration of 600 mg/kg; NA=No activity; type: organism-based; parameters: dose 600 mg/kg, route intraperitoneal; details: in vivo
Mus musculus [3] = test: Anticonvulsant activity against subcutaneous pentylenetetrazole induced convulsions in mice 4 hr after ip administration of 600 mg/kg.; type: functional, organism-based; parameters: dose 600 mg/kg; method in brief: as §1
Mus musculus [4] = test: Anticonvulsant activity against maximal electroshock (MES) induced seizures in mice 30 minutes after ip administration of 600 mg/kg; A=Active; type: functional, organism-based; parameters: dose 600 mg/kg
Method in brief: (§2)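 Male Carworth Farms No. 1 mice were dosed ip with compound in 30% polyethylene glycol 400, at 30, 100 and 300 mg/kg and sometimes 600 mg/kg, and tested 30 min and 4 h later. A drop of 0.9% saline went in the eye, then 60-cycle AC at 50 mA was given for 0.2 s via corneal electrodes. Protection meant abolition of hind limb tonic extension.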

Mus musculus [5] = test: Compound was tested for toxicity by rotarod assay method in mice 30 min after ip administration of 600 mg/kg; no activity; type: organism-based; parameters: dose 600 mg/kg, route intraperitoneal; details: in vivo, 0.5 h
Mus musculus [6] = test: Anticonvulsant activity against maximal electroshock (MES) induced seizures in mice 4 hours after ip administration of 600 mg/kg.; type: functional, organism-based; parameters: dose 600 mg/kg; method in brief: as §2
Mus musculus [7] = test: Anticonvulsant activity against subcutaneous pentylenetetrazole induced convulsions in mice 4 hours after ip administration of 600 mg/kg; No=No activity; type: functional, organism-based; parameters: dose 600 mg/kg; method in brief: as §1
Mus musculus [8] = test: Compound was tested for toxicity by rotarod assay method in mice 4 hours after ip administration at 600 mg/kg; no activity; type: organism-based; parameters: dose 600 mg/kg, route intraperitoneal; details: in vivo
Mus musculus [9] = test: Anticonvulsant activity against maximal electroshock (MES) induced seizures in mice 30 minutes after ip administration of 600 mg/kg; NA=No activity; type: functional, organism-based; parameters: dose 600 mg/kg; method in brief: as §2
Mus musculus [10] = test: Compound was tested for toxicity by rotarod assay method in mice 30 min after ip administration at 600 mg/kg; no activity; type: organism-based; parameters: dose 600 mg/kg, route intraperitoneal; details: in vivo, 0.5 h
Mus musculus [11] = test: Anticonvulsant activity against sc pentylenetetrazole-induced convulsions in mice 30 minutes after ip administration of 300 mg/kg; Active; type: functional, organism-based; parameters: dose 300 mg/kg; method in brief: as §1
Mus musculus [12] = test: Compound was tested for toxicity by rotarod assay method in mice 30 min after ip administration of 300 mg/kg; Active; type: organism-based; parameters: dose 300 mg/kg, route intraperitoneal; details: in vivo, 0.5 h
Mus musculus [13] = test: Anticonvulsant activity against maximal electroshock (MES) induced seizures in mice 4 hours after ip administration of 600 mg/kg; A=Active; type: functional, organism-based; parameters: dose 600 mg/kg; method in brief: as §2
Mus musculus [14] = test: Anticonvulsant activity against maximal electroshock (MES) induced seizures in mice 30 minutes after ip administration of 300 mg/kg; A=Active; type: functional, organism-based; parameters: dose 300 mg/kg; method in brief: as §2
Mus musculus [15] = test: Anticonvulsant activity against sc pentylenetetrazole induced convulsions in mice 30 minutes after ip administration of 600 mg/kg; A=Active; type: functional, organism-based; parameters: dose 600 mg/kg; method in brief: as §1
Mus musculus [16] = test: Anticonvulsant activity against maximal electroshock (MES) induced seizures in mice […] after ip administration of 600 mg/kg; NA=No activity; type: functional, organism-based; parameters: dose 600 mg/kg; method in brief: as §2
Mus musculus [17] = test: Compound was tested for toxicity by rotarod assay method in mice 30 min after ip administration of 600 mg/kg; A=Active; type: organism-based; parameters: dose 600 mg/kg, route intraperitoneal; details: in vivo, 0.5 h
Mus musculus [18] = test: Anticonvulsant activity against maximal electroshock (MES)-induced seizures in mice 4 hours after ip administration of 300 mg/kg; A=Active; type: functional, organism-based; parameters: dose 300 mg/kg; method in brief: as §2
Mus musculus [19] = test: Compound was tested for toxicity by rotarod assay method in mice after intraperitoneal administration after 4 hours at 600 mg/kg; no activity; type: organism-based; parameters: dose 600 mg/kg, route intraperitoneal; details: in vivo, ip
Mus musculus [20] = test: Anticonvulsant activity against maximal electroshock (MES) induced seizures in mice 4 hours after ip administration of 300 mg/kg; A=Active; type: functional, organism-based; parameters: dose 300 mg/kg; method in brief: as §2
Mus musculus [21] = test: Compound was tested for toxicity by rotarod assay method in mice 4 hours after ip administration of 600 mg/kg; A=Active; type: organism-based; parameters: dose 600 mg/kg, route intraperitoneal; details: in vivo
Mus musculus [22] = test: Anticonvulsant activity against subcutaneous pentylenetetrazole induced convulsions in mice after intraperitoneal administration after 4 hr at 600 mg/kg; NA=No activity; type: functional, organism-based; parameters: dose 600 mg/kg; method in brief: as §1
Mus musculus [23] = test: Anticonvulsant activity against maximal electroshock (MES) induced seizures in mice 30 minutes after ip administration of 30 mg/kg; A=Active; type: functional, organism-based; parameters: dose 30 mg/kg; method in brief: as §2
[24] = Protective index measured as the ratio between TD50 and ED50; type: ADME; details: read-out: PI
Mus musculus [25] = test: Anticonvulsant activity against maximal electroshock (MES) induced seizures in mice 4 hours after ip administration of 100 mg/kg; A=Active; type: functional, organism-based; parameters: dose 100 mg/kg; method in brief: as §2
[26] = Compound for toxicity by rotarod assay method in mice after administration; type: organism-based; details: mouse, in vivo
Method in brief: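 Neurologic deficit was tested in male Carworth Farms No. 1 mice 30 min and 4 h after ip dosing in 30% PEG 400, at 30–600 mg/kg. Each mouse was placed on a 1-in.-diameter knurled plastic rod turning at 6 rpm. Toxicity meant failing to stay on the rod for 1 min.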

Mus musculus [27] = species: Mus musculus; test: Anticonvulsant activity against maximal electroshock (MES)-induced seizures in mice; type: functional; method in brief: as §2

In the case of `Cc1cccc(C(C)C)c1NC(=O)c1ccccc1N`, the Anticonvulsant activity (Mus musculus [1]) is reported as “inactive”, the Toxicity (Mus musculus [2]) is reported as “Not Active” and the Anticonvulsant activity (Mus musculus [3]) is reported as “inactive”. For the same compound, the Anticonvulsant activity (Mus musculus [4]) was “Active”, the Toxicity (Mus musculus [5]) was “Not Active” and the Anticonvulsant activity (Mus musculus [6]) was “inactive”.

In the case of `Cc1ccc(C)c(NC(=O)c2cccc(N)c2)c1`, the Anticonvulsant activity (Mus musculus [1]) is reported as “inactive”, the Anticonvulsant activity (Mus musculus [7]) is reported as “inactive” and the Toxicity (Mus musculus [8]) is reported as “Not Active”. The Anticonvulsant activity (Mus musculus [9]) was “inactive”, the Anticonvulsant activity (Mus musculus [6]) was “inactive” and the Toxicity (Mus musculus [10]) was “Not Active”.

With `Cc1cccc(C)c1NC(=O)c1ccccc1N` the Anticonvulsant activity (Mus musculus [11]) was “Active”, the Toxicity (Mus musculus [2]) was “Not Active” and the Anticonvulsant activity (Mus musculus [3]) was “inactive”. The Toxicity (Mus musculus [12]) was “Active”, the Anticonvulsant activity (Mus musculus [13]) was “Active” and the Anticonvulsant activity (Mus musculus [14]) was “Active”.

In the case of `Cc1cccc(NC(=O)c2ccccc2N)c1C`, the Anticonvulsant activity (Mus musculus [15]) is reported as “Active”, the Anticonvulsant activity (Mus musculus [16]) is reported as “inactive” and the Toxicity (Mus musculus [2]) is reported as “Not Active”. The Anticonvulsant activity (Mus musculus [3]) was “inactive”, the Anticonvulsant activity (Mus musculus [6]) was “inactive” and the Toxicity (Mus musculus [17]) was “Active”.

In the case of `Cc1cccc(C(C)C)c1NC(=O)c1cccc(N)c1`, the Anticonvulsant activity (Mus musculus [1]) is reported as “inactive”, the Anticonvulsant activity (Mus musculus [3]) is reported as “inactive” and the Anticonvulsant activity (Mus musculus [4]) is reported as “Active”. For the same compound, the Toxicity (Mus musculus [5]) was “Not Active”, the Anticonvulsant activity (Mus musculus [18]) was “Active” and the Toxicity (Mus musculus [19]) was “Not Active”.

In the case of `Cc1ccc(NC(=O)c2cccc(N)c2)cc1`, the Anticonvulsant activity (Mus musculus [1]) is reported as “inactive”, the Anticonvulsant activity (Mus musculus [3]) is reported as “inactive” and the Anticonvulsant activity (Mus musculus [20]) is reported as “Active”. The Toxicity (Mus musculus [5]) was “Not Active”, the Toxicity (Mus musculus [21]) was “Active” and the Anticonvulsant activity (Mus musculus [14]) was “Active”.

For `Cc1ccccc1NC(=O)c1ccccc1N`, the Anticonvulsant activity (Mus musculus [15]) was “Active”, the Toxicity (Mus musculus [2]) was “Not Active” and the Anticonvulsant activity (Mus musculus [22]) was “inactive”. For the same compound, the Toxicity (Mus musculus [12]) was “Active”, the Anticonvulsant activity (Mus musculus [13]) was “Active” and the Anticonvulsant activity (Mus musculus [14]) was “Active”.

In the case of `CCc1cccc(C(C)C)c1NC(=O)c1cccc(N)c1`, the Anticonvulsant activity (Mus musculus [1]) is reported as “inactive”, the Anticonvulsant activity (Mus musculus [3]) is reported as “inactive” and the Toxicity (Mus musculus [5]) is reported as “Not Active”. The Toxicity (Mus musculus [19]) was “Not Active”, the Anticonvulsant activity (Mus musculus [13]) was “Active” and the Anticonvulsant activity (Mus musculus [14]) was “Active”.

For `Cc1cccc(C)c1NC(=O)c1cccc(N)c1`, the Anticonvulsant activity (Mus musculus [1]) was “inactive”, the Anticonvulsant activity (Mus musculus [23]) was “Active” and the selectivity ratio [24] was 21.1. The Anticonvulsant activity (Mus musculus [3]) was “inactive”, the Anticonvulsant activity (Mus musculus [25]) was “Active” and the TD50 [26] was 285 mg/kg. The Toxicity (Mus musculus [17]) was “Active”, the Toxicity (Mus musculus [21]) was “Active” and the ED50 (Mus musculus [27]) was 13.5 mg/kg.

In the case of `Cc1ccc(NC(=O)c2ccccc2N)cc1C`, the Anticonvulsant activity (Mus musculus [1]) is reported as “inactive”, the Anticonvulsant activity (Mus musculus [7]) is reported as “inactive” and the Toxicity (Mus musculus [8]) is reported as “Not Active”. For the same compound, the Anticonvulsant activity (Mus musculus [9]) was “inactive”, the Anticonvulsant activity (Mus musculus [6]) was “inactive” and the Toxicity (Mus musculus [10]) was “Not Active”.

In the case of `CCc1cccc(C(C)C)c1NC(=O)c1ccccc1N`, the Anticonvulsant activity (Mus musculus [1]) is reported as “inactive”, the Anticonvulsant activity (Mus musculus [7]) is reported as “inactive” and the Toxicity (Mus musculus [8]) is reported as “Not Active”. For the same compound, the Anticonvulsant activity (Mus musculus [9]) was “inactive”, the Anticonvulsant activity (Mus musculus [6]) was “inactive” and the Toxicity (Mus musculus [10]) was “Not Active”.

In the case of `Cc1ccc(NC(=O)c2ccccc2N)cc1`, the Anticonvulsant activity (Mus musculus [1]) is reported as “inactive”, the Anticonvulsant activity (Mus musculus [7]) is reported as “inactive” and the Toxicity (Mus musculus [8]) is reported as “Not Active”. The Anticonvulsant activity (Mus musculus [9]) was “inactive”, the Anticonvulsant activity (Mus musculus [6]) was “inactive” and the Toxicity (Mus musculus [10]) was “Not Active”.

With `Cc1ccc(NC(=O)c2ccccc2N)c(C)c1` the Anticonvulsant activity (Mus musculus [15]) was “Active”, the Toxicity (Mus musculus [2]) was “Not Active” and the Anticonvulsant activity (Mus musculus [3]) was “inactive”. The Anticonvulsant activity (Mus musculus [4]) was “Active”, the Toxicity (Mus musculus [17]) was “Active” and the Anticonvulsant activity (Mus musculus [13]) was “Active”.
